This is an account of results in ChEMBL document CHEMBL4665761, “Optimizing the Benefit/Risk of Acetyl-CoA Carboxylase Inhibitors through Liver Targeting” (J Med Chem, 2020).

Values after ≈ are worked out from the molar mass of the structure shown.

A short description of series [1]: Tmax in Wistar-Hannover rat plasma at 4 mg/kg, po and measured up to 24 hrs by LC/MS-MS analysis. It is filed as ADME, organism-based. The method, boiled down:
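Plasma concentration–time data, n = 2, averaged. Cmax and Tmax read directly from the data. AUC0–24 by the linear trapezoidal rule. F calculated as dose-normalized AUC PO/IV.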

The target in another series is Bile salt export pump (Homo sapiens, UniProt O95342). Put plainly: Inhibition of human BSEP expressed in baculovirus infected Hi5 insect cells in presence of taurocholic acid by LC-MS/MS analysis.
Bile salt export pump, sequence (O95342 whole entry): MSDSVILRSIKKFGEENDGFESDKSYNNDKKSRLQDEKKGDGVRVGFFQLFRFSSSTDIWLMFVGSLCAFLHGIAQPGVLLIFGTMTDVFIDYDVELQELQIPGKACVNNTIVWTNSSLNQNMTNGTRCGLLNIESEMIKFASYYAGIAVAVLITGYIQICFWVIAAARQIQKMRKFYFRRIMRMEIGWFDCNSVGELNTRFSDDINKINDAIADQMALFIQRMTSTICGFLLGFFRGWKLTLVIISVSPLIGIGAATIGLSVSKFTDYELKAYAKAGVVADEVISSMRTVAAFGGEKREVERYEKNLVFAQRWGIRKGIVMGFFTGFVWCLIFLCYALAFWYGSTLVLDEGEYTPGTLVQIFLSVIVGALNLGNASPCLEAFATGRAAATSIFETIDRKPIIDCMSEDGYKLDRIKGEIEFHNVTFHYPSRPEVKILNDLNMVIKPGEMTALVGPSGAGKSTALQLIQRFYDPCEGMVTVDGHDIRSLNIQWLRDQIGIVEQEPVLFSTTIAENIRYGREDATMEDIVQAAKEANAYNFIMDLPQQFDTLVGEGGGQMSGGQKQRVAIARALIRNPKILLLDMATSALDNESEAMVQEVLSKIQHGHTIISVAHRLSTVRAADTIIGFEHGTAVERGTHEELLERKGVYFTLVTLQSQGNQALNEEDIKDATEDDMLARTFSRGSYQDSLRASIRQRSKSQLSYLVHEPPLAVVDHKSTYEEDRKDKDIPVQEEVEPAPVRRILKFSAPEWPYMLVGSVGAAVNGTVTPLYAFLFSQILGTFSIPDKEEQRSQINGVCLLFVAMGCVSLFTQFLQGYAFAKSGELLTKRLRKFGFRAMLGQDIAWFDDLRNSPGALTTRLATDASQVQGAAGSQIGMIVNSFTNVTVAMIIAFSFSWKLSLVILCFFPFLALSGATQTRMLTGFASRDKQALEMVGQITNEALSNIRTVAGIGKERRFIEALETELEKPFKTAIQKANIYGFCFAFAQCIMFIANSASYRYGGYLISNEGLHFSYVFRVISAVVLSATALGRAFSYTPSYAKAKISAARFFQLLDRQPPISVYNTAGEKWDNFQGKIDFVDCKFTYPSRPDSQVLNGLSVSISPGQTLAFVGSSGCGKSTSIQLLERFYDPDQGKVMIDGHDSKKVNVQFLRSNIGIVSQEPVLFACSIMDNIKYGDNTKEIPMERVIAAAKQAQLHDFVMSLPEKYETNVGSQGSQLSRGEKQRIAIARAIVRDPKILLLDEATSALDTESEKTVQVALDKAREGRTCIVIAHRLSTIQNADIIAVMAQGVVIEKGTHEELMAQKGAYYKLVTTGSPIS
Series [2] deals with Organic anion transporter 3 (Homo sapiens, UniProt Q8TCC7). Put plainly: Inhibition of human SLC22A8 expressed in HEK293 cells in presence of para-aminohippuric acid/metformin. The class given is cell-based.
Organic anion transporter 3, sequence (Q8TCC7 whole entry): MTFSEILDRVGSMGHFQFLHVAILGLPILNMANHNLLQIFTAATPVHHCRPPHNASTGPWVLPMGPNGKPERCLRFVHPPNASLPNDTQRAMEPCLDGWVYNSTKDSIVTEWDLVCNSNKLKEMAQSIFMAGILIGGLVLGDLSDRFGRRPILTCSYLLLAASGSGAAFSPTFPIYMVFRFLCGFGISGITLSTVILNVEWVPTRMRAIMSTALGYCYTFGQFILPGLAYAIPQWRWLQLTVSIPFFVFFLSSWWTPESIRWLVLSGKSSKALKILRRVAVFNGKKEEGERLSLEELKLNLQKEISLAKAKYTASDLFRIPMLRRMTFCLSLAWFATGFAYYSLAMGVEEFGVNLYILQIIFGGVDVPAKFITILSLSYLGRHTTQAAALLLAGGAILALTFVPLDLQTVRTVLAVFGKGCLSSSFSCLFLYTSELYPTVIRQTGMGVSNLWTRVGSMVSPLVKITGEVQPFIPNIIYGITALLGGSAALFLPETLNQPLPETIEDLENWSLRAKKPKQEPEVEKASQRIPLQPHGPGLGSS
Series [3] has as its target UDP-glucuronosyltransferase 1A6 (Homo sapiens, UniProt P19224). Put plainly: Inhibition of UGT1A6 in human liver microsomes incubated for 90 mins in presence of UDPGA by LC-MS/MS analysis. The class given is ADME. Background: Microsomes from liver hold many membrane-bound enzymes, among them those of drug oxidation.
Series [4] is described as follows: Drug uptake in human hepatocytes assessed as passive diffusion clearance at 1 uM up to 15 mins in presence of rifamycin SV by LC-MS/MS analysis. It is filed as ADME, cell-based, Hepatocyte. As to conditions: 0.25 h.
A further series has as its target T1, OATP1B3 (Homo sapiens, UniProt Q9NPD5).
T1 sequence (Q9NPD5 whole entry): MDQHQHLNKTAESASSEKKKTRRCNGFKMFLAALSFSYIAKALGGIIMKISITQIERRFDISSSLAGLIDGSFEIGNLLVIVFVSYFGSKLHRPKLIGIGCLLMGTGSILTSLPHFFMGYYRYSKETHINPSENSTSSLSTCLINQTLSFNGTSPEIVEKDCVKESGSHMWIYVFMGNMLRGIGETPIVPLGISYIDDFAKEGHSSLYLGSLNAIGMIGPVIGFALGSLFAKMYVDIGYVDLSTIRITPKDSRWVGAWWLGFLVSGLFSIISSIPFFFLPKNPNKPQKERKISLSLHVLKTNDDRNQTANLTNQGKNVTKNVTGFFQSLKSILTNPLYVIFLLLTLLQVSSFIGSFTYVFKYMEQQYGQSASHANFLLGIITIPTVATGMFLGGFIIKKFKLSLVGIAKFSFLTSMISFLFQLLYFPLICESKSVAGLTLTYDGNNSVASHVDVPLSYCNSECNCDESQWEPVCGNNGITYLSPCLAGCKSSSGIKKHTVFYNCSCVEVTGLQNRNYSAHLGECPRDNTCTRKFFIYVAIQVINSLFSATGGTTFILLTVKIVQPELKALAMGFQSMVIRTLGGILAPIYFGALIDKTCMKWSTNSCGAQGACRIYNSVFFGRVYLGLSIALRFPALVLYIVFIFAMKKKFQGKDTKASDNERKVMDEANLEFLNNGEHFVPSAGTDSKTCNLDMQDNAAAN
Put plainly: Substrate activity at human OATP1B3 stably expressed in HEK293 cells assessed as ratio of total to passive cellular uptake at 1 to 3 uM incubated for 0.5 to 4 mins by LC/MS-MS analysis. It is filed as ADME, cell-based. As to conditions: HEK293 cells stably expressing human OATP1B3, dose 1-3 µM, time 0.5-4 min. The method, boiled down:
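Stably transfected HEK293 cells and wild-type parental cells, cultured to confluency in DMEM with 10% heat-inactivated FBS and 5 µg/mL blasticidin. Uptake at 1–3 µM in HBSS/20 mM HEPES pH 7.4, 37 °C, 0.5–4.0 min. Cells washed in ice-cold buffer, lysed in MeOH, quantified by LC-MS/MS and normalized to protein. Ratio is transfected/parental uptake; >2 denotes substrate.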

Series [5] can be described thus: Genotoxicity in Salmonella typhimurium TA98 by Ames test. It is filed as toxicity. The settings on record: salmonella enterica subsp. enterica serovar typhimurium. The method, boiled down: (§1)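 Ames test in Salmonella strains TA98, TA100, TA1535 and TA1537, run with and without aroclor-induced rat liver S9 plus NADPH.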
For orientation: In the Ames test, an excess of revertant colonies over the control signals mutagenicity.

Series [6] has as its target Solute carrier family 22 member 2 (Homo sapiens, UniProt O15244). Put plainly: Inhibition of human SLC22A2 expressed in HEK293 cells in presence of para-aminohippuric acid/metformin. The class given is cell-based.
Series [7] can be described thus: Half life in cynomolgus monkey plasma at 1 mg/kg, iv and measured up to 72 hrs by LC/MS-MS analysis. The class given is ADME, organism-based, Macaca fascicularis. The procedure, abridged: (§2)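 Cynomolgus monkeys dosed 1 mg/kg IV as the tris salt in 2% N-methylpyrrolidone/98% sulfobutylether-β-cyclodextrin (12.5%) in 50 mM TRIS, pH 8.0, or PO as the tris salt. Plasma was analysed by LC-MS/MS, n = 2. CL = IV dose/AUC; Vss = dose/(AUC × elimination rate constant); Cmax taken from observed data.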

Series [8] concerns the target P-glycoprotein 1 (Homo sapiens). Put plainly: Inhibition of human ABCB1 expressed in MDCK2-LE cells in presence of […].
A short description of series [9]: Thermodynamic solubility of the compound at pH 1.2 after 24 hrs. It is filed as physicochemical. As to conditions: buffer, read-out: Therm_solubility.
Series [10] in a line: Toxicity in cynomolgus monkey assessed as reduction in platelet count at >= 30 mg/kg, po after 14 days. The class given is organism-based, Macaca fascicularis. The settings on record: in vivo.
Series [11] can be described thus: Drug recovery in bile duct-cannulated Wistar-Hannover rat bile at 1 mg/kg, iv and measured up to 24 hrs by LC/MS-MS analysis. As to conditions: read-out: Drug recovery. It is filed as ADME, organism-based. The method, boiled down:
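Rats received a 1 mg/kg IV dose. Bile was pooled over 0–24 h and analysed for unchanged parent.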

Series [12] can be described thus: Drug uptake in human hepatocytes assessed as ratio of active uptake intrinsic clearance to passive diffusion clearance at 1 uM up to 15 mins by LC-MS/MS analysis. It is filed as ADME, cell-based, Hepatocyte. As to conditions: 0.25 h.
The nature of series [13]: Inhibition of DNL in Sprague-Dawley rat assessed as reduction in DNL level in lung at 300 mg/kg, po pretreated with 1 hr followed by [14C]-acetate treatment and measured after 1 hr relative to control. It is filed as functional. As to conditions: time 2 hrs. The method, boiled down: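 Sprague-Dawley rats given single oral doses of 0.03–300 mg/kg in 0.5% methyl cellulose vehicle, n = 16 per dose. Read-out is incorporation of 14C-acetate into lipids in liver, bone marrow and lung, measured at 2 h post-dose relative to vehicle. Data are mean ± SEM. EC50 is reported with a 95% confidence interval.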

Series [14] in a line: Genotoxicity in Salmonella typhimurium TA1537 by Ames test. The class given is toxicity. As to conditions: salmonella enterica subsp. enterica serovar typhimurium. The method, boiled down:
as §1

Series [15] is described as follows: Apparent volume of distribution at steady state in cynomolgus monkey plasma at 1 mg/kg, iv and measured up to 72 hrs by LC/MS-MS analysis. The class given is ADME, organism-based, Macaca fascicularis. The settings on record: read-out: Vdss(app). The procedure, abridged:
as §2

Series [16] addresses Voltage-gated inwardly rectifying potassium channel KCNH2 (Homo sapiens, UniProt Q12809). Put plainly: Inhibition of human ERG at 100 uM.
A further series has as its system TK6. Put plainly: Genotoxicity in human TK6 cells in presence of (aroclor-induced rat liver S9 fraction/NADPH by micronucleus test. It is filed as toxicity, cell-based. The method, boiled down:
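In vitro micronucleus assay in Chinese hamster ovary or TK6 cells, run with and without metabolic activation by aroclor-induced rat liver S9 fraction plus NADPH.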

A short description of series [17]: Drug excretion in Wistar-Hannover rat urine at 1 mg/kg, iv and measured up to 24 hrs by LC/MS-MS analysis. It is filed as ADME, organism-based. As to conditions: read-out: Drug excretion.

UDP-glucuronosyltransferase 1A6, sequence (P19224 whole entry, the tested form may be a part): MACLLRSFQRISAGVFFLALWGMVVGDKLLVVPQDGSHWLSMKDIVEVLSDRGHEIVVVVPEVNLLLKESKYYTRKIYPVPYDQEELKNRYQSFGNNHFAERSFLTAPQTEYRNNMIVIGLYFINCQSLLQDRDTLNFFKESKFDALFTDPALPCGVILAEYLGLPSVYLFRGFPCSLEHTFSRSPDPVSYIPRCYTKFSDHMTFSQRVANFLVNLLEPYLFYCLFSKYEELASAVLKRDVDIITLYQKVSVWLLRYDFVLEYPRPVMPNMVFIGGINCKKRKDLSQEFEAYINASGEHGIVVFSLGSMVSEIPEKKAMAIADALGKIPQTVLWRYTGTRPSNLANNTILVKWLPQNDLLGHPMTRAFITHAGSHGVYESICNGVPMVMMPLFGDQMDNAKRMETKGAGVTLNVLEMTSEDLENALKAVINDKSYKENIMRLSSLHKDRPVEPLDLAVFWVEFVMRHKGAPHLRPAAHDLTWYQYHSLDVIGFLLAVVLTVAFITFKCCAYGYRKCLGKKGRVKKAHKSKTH
Voltage-gated inwardly rectifying potassium channel KCNH2, sequence (Q12809 whole entry): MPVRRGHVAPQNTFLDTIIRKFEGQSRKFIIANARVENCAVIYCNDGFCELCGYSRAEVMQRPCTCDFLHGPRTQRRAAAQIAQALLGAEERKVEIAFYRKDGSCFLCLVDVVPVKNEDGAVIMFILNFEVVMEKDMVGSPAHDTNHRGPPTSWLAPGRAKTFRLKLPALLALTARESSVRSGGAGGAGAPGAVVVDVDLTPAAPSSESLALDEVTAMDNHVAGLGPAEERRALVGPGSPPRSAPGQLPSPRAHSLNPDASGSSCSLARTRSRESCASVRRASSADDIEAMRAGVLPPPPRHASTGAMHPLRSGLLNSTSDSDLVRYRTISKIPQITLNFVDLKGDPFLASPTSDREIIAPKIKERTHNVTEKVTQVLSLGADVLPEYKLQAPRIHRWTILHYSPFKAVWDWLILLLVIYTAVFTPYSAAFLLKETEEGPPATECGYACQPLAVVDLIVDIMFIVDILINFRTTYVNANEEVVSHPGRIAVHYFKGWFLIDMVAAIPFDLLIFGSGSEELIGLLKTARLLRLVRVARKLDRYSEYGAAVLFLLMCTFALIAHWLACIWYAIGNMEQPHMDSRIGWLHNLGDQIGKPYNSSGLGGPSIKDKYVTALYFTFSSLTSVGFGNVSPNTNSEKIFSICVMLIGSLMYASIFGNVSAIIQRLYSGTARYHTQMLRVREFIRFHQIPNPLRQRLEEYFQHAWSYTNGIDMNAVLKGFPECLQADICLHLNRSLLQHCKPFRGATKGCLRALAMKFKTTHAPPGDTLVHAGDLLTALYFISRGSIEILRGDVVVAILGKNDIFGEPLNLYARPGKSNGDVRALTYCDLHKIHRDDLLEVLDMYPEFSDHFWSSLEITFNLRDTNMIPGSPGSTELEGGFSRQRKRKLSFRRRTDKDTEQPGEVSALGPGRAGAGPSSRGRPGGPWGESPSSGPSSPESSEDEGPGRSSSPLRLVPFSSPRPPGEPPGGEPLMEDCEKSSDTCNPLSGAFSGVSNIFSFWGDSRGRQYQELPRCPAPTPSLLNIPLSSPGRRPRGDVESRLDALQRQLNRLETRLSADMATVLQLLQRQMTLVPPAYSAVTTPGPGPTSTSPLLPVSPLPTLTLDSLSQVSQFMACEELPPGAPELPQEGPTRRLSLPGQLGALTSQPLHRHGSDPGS
Solute carrier family 22 member 2, sequence (O15244 whole entry): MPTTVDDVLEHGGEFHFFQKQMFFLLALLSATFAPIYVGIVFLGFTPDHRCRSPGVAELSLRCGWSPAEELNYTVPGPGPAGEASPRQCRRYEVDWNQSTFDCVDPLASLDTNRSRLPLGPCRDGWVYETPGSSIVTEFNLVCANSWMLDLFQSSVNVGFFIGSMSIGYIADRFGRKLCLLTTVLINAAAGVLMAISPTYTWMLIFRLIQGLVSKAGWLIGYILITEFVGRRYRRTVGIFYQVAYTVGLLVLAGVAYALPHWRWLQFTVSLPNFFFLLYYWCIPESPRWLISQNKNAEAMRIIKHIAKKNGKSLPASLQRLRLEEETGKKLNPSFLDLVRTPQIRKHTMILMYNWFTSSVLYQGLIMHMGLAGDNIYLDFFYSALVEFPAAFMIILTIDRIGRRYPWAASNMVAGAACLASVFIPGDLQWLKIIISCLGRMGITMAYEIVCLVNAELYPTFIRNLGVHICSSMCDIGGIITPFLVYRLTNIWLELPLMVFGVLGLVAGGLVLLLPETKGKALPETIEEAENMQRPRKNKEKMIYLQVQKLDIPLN

As usually defined, the Tmax is the time at which the peak concentration occurs. For the compound `COc1cc(C(=O)N2CCC3(CC2)CC(=O)c2nn(C(C)(C)C)cc2O3)cc(-c2ccc(C(=O)O)cc2)n1`, the Tmax in [1] amounted to 0.75 h.

For orientation: IC50 means the concentration at which inhibition is half-maximal. As a reminder, the half-life is the time needed for the level to fall by half in the phase considered. The term inhibition in vivo denotes the change of the read-out against control, counted positive when it falls. Consider `COc1cc(C(=O)N2CCC3(CC2)CC(=O)c2c(cnn2C(C)C)C3)cc(-c2ccc(C(=O)O)cc2)n1` [CLESACOSTAT], for which the IC50 on Bile salt export pump was 94 µM; in series [2], over 30 µM; in series [3] it was over 20 µM; in [6] it was over 30 µM; in [8] it was 39 µM. Moreover, in series [4], the CLH was found to be 2.7 µL/min/mg. In addition, on OATP1B3, the uptake ratio at up to 3 µM was determined as 2.5. For the same compound, the Activity result is given as “Non-Toxic” in [5], “Toxic” in series [10], “Non-Toxic” in [14] and “Non-Toxic” with TK6. The compound further showed a half-life in [7] of 11 h. Moreover, the solubility thermodynamic at 24 h in series [9] worked out at 8 µM (≈ 4.02 µg/mL). Further, the figures for the dose excreted at 24 h in [11] and in [17] were 12% and under 2%, respectively. Moreover, in series [12], the Ratio is reported as 8.7. The inhibition in vivo at 300 mg/kg in [13] stood at 29%. In series [15], the Vd came to 0.49 L/kg. Further, the “inhibition (INH)” value in series [16] was “Not Active”.
